Measurements from ChEMBL document CHEMBL3286113, “New potent antibacterial oxazolidinone (MRX-I) with an improved class safety profile” (J Med Chem, 2014).
≈ marks a conversion by molar mass, not a printed value.

Assays:
[1] = test system: Staphylococcus aureus; test: Antibacterial activity against Staphylococcus aureus; assay type: functional
[2] = test system: Rattus norvegicus; test: Toxicity in female rat assessed as effect on mean corpuscular hemoglobin level at 100 mg/kg/day, po bid administered for 4 weeks (reference value: 19.5 pg); assay type: organism-based; set-up: route oral; details: in vivo, 672 h
[3] = test system: Staphylococcus aureus; test: Antibacterial activity against methicillin-sensitive Staphylococcus aureus isolate 15 in po dosed mouse systemic infection model; assay type: functional; details: isolate 15, po
[4] = test system: Streptococcus constellatus; test: Antibacterial activity against Streptococcus constellatus; assay type: functional
[5] = test system: Rattus norvegicus; test: Toxicity in female rat assessed as effect on hematocrit level at 100 mg/kg/day, po bid administered for 4 weeks (reference value: 39.08%); assay type: organism-based; set-up: route oral; details: in vivo, 672 h
[6] = test system: Streptococcus sanguinis; test: Antibacterial activity against Streptococcus sanguinis; assay type: functional
[7] = test system: Rattus norvegicus; test: Toxicity in female rat assessed as effect on mean corpuscular volume at 100 mg/kg/day, po bid administered for 4 weeks (reference value: 53.72 fL); assay type: organism-based; set-up: route oral; details: in vivo, 672 h
[8] = test system: Streptococcus dysgalactiae subsp. equisimilis; test: Antibacterial activity against Streptococcus equisimilis; assay type: functional
[9] = test system: Staphylococcus; test: Antibacterial activity against coagulase-negative Staphylococcus; assay type: functional
[10] = test system: Staphylococcus aureus; test: Antibacterial activity against methicillin-sensitive Staphylococcus aureus; assay type: functional
[11] = test system: Staphylococcus aureus; test: Antibacterial activity against methicillin-resistant Staphylococcus aureus isolate 0612 in po dosed mouse systemic infection model; assay type: functional; details: isolate 0612, po
[12] = test system: Streptococcus pneumoniae; test: Bactericidal activity against penicillin-sensitive Streptococcus pneumoniae; assay type: functional
[13] = test system: Staphylococcus haemolyticus; test: Antibacterial activity against Staphylococcus haemolyticus; assay type: functional
[14] = test system: Streptococcus pneumoniae; test: Bactericidal activity against penicillin-resistant Streptococcus pneumoniae; assay type: functional
[15] = test system: Streptococcus pneumoniae; test: Antibacterial activity against penicillin intermediate-sensitive Streptococcus pneumoniae ATCC 49619 clinical isolate in po dosed mouse systemic infection model; assay type: functional; details: ATCC 49619, po
[16] = test system: Staphylococcus aureus; test: Antibacterial activity against Staphylococcus aureus in po dosed mouse septicemia model; assay type: functional
[17] = test system: Enterococcus faecalis; test: Antibacterial activity against vancomycin-sensitive Enterococcus faecalis ATCC 29212 in po dosed mouse systemic infection model; assay type: functional; details: ATCC 29212, po
[18] = test system: Streptococcus anginosus; test: Antibacterial activity against Streptococcus anginosus; assay type: functional
[19] = test system: Enterococcus; test: Bacteriostatic activity against vancomycin-sensitive Enterococcus; assay type: functional
[20] = test system: Streptococcus mitis; test: Antibacterial activity against Streptococcus mitis; assay type: functional
[21] = test system: Staphylococcus saprophyticus; test: Antibacterial activity against Staphylococcus saprophyticus; assay type: functional
[22] = test system: Enterococcus faecium; test: Bacteriostatic activity against vancomycin-resistant Enterococcus faecium; assay type: functional
[23] = test system: Streptococcus pyogenes; test: Antibacterial activity against Streptococcus pyogenes isolate 556; assay type: functional
[24] = test system: Rattus norvegicus; test: Toxicity in female rat assessed as effect on hemoglobin level at 100 mg/kg/day, po bid administered for 4 weeks (reference value: 141.8 g/L); assay type: organism-based; set-up: route oral; details: in vivo, 672 h
[25] = test system: Streptococcus pneumoniae; test: Bactericidal activity against penicillin intermediate-sensitive Streptococcus pneumoniae; assay type: functional
[26] = test system: Staphylococcus aureus; test: Antibacterial activity against Staphylococcus aureus by agar dilution method; assay type: functional
Procedure, shortened: (§1)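 MIC determined by agar dilution across S. aureus/MRSA isolates; MIC90 is the concentration inhibiting 90% of strains tested.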

[27] = test system: Staphylococcus aureus; test: Antibacterial activity against linezolid-resistant Staphylococcus aureus isolate 4184; assay type: functional
[28] = test system: Enterococcus faecalis; test: Bacteriostatic activity against vancomycin-sensitive Enterococcus faecalis; assay type: functional
[29] = test system: Streptococcus agalactiae; test: Antibacterial activity against Streptococcus agalactiae; assay type: functional
[30] = test system: Rattus norvegicus; test: Toxicity in female rat assessed as effect on lymphocyte count at 100 mg/kg/day, po bid administered for 4 weeks (reference value: 74.8%); assay type: organism-based; set-up: route oral; details: in vivo, 672 h
[31] = test system: Rattus norvegicus; test: Toxicity in female rat assessed as effect on WBC count at 100 mg/kg/day, po bid administered for 4 weeks (reference value: 3.66 x 10^9/L); assay type: organism-based; set-up: route oral; details: in vivo, 672 h
[32] = test system: Streptococcus pyogenes; test: Antibacterial activity against Streptococcus pyogenes; assay type: functional
[33] = test system: Staphylococcus aureus; test: Antibacterial activity against methicillin-resistant Staphylococcus aureus isolate 0605 in po dosed mouse systemic infection model; assay type: functional; details: isolate 0605, po
[34] = test system: Enterococcus faecalis; test: Antibacterial activity against vancomycin-sensitive/high-level gentamycin-resistant Enterococcus faecalis isolate HH22 in po dosed mouse systemic infection model; assay type: functional; details: EnGen0297, po
[35] = test system: Staphylococcus aureus; test: Antibacterial activity against methicillin-sensitive Staphylococcus aureus ATCC 29213 in po dosed mouse systemic infection model; assay type: functional; details: ATCC 29213, po
[36] = test system: Staphylococcus epidermidis; test: Antibacterial activity against methicillin-sensitive Staphylococcus epidermidis; assay type: functional
[37] = test system: Staphylococcus epidermidis; test: Antibacterial activity against methicillin-resistant Staphylococcus epidermidis; assay type: functional
[38] = test system: Rattus norvegicus; test: Toxicity in female rat assessed as effect on reticulocyte count at 100 mg/kg/day, po bid administered for 4 weeks (reference value: 1.48%); assay type: organism-based; set-up: route oral; details: in vivo, 672 h
[39] = target: T1, Amine oxidase [flavin-containing] A (Homo sapiens, UniProt P21397); test: Inhibition of MAO-A (unknown origin) using tyramine as substrate after 30 to 60 mins by fluorescence plate reader analysis
T1 sequence (P21397 whole entry): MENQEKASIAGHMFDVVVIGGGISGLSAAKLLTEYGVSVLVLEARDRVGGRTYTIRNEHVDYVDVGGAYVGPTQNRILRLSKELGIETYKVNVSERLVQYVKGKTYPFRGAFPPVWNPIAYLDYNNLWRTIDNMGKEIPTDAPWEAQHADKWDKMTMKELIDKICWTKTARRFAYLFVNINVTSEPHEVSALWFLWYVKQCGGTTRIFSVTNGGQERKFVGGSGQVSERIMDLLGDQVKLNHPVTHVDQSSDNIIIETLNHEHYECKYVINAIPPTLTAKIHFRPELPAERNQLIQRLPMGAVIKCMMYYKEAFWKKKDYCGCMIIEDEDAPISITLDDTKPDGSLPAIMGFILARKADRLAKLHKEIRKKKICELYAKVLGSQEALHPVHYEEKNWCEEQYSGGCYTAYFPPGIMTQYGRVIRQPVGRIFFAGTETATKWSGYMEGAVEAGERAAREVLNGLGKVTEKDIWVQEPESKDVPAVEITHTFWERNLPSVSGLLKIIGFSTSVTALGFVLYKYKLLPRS

[40] = test system: Staphylococcus aureus; test: Antibacterial activity against methicillin-sensitive Staphylococcus aureus ATCC 29213; assay type: functional
[41] = test system: Staphylococcus aureus; test: Antibacterial activity against methicillin-resistant Staphylococcus aureus by agar dilution method; assay type: functional; procedure, shortened: as §1
[42] = test system: Streptococcus pneumoniae; test: Antibacterial activity against penicillin-sensitive Streptococcus pneumoniae isolate 0806 in po dosed mouse systemic infection model; assay type: functional; details: isolate 0806, po
[43] = test system: Streptococcus pyogenes; test: Antibacterial activity against Streptococcus pyogenes isolate 556 in po dosed mouse systemic infection model; assay type: functional; details: isolate 556, po
[44] = test system: Rattus norvegicus; test: Toxicity in female rat assessed as effect on platelet count at 100 mg/kg/day, po bid administered for 4 weeks (reference value: 654.6 x 10^9/L); assay type: organism-based; set-up: route oral; details: in vivo, 672 h
[45] = test system: Staphylococcus; test: Antibacterial activity against beta-lactamase-negative Staphylococcus; assay type: functional
[46] = test system: Enterococcus faecium; test: Bacteriostatic activity against vancomycin-sensitive Enterococcus faecium; assay type: functional
[47] = test system: Streptococcus pneumoniae; test: Antibacterial activity against penicillin-resistant Streptococcus pneumoniae isolate 0613 in po dosed mouse systemic infection model; assay type: functional; details: isolate 0613, po
[48] = test system: Staphylococcus aureus; test: Antibacterial activity against methicillin-resistant Staphylococcus aureus by broth microdilution method; assay type: functional
Procedure, shortened: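 MIC determined against methicillin-resistant S. aureus strain SAU1009.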

[49] = test system: Enterococcus faecalis; test: Antibacterial activity against vancomycin-resistant Enterococcus faecalis isolate EFL 4041 in po dosed mouse systemic infection model; assay type: functional; details: isolate EFL 4041, po
[50] = Myelosuppression activity against human CD34-positive blood stem/progenitor cells assessed as growth inhibition after 9 to 10 days by CellTiter-Glo luminescent assay
[51] = test system: Rattus norvegicus; test: Toxicity in female rat assessed as effect on neutrophil count at 100 mg/kg/day, po bid administered for 4 weeks (reference value: 22.4%); assay type: organism-based; set-up: route oral; details: in vivo, 672 h
[52] = test system: Rattus norvegicus; test: Toxicity in female rat assessed as effect on RBC count at 100 mg/kg/day, po bid administered for 4 weeks (reference value: 7.28 x 10^12/L); assay type: organism-based; set-up: route oral; details: in vivo, 672 h

## CC(=O)NC[C@H]1CN(c2ccc(C(C)=O)cc2)C(=O)O1 [DUP-721]
[1]
  MIC: 0.5 µg/mL (≈ 1.81 µM)

## CC(=O)NC[C@H]1CN(c2ccc(N3CCOCC3)c(F)c2)C(=O)O1 [LINEZOLID]
[2]
  Activity: 20.52 pg
[3]
  ED50: 5.9 mg/kg
[4]
  MIC50: 1 µg/mL (≈ 2.96 µM)
  MIC90: 1 µg/mL (≈ 2.96 µM)
[5]
  Activity: 30.18%
[6]
  MIC: 0.06 µg/mL (≈ 0.178 µM)
[7]
  Activity: 54.74 fL
[8]
  MIC: 0.5 µg/mL (≈ 1.48 µM)
  MIC50: 0.5 µg/mL (≈ 1.48 µM)
  MIC90: 1 µg/mL (≈ 2.96 µM)
[9]
  MIC50: 0.5 µg/mL (≈ 1.48 µM)
  MIC90: 1 µg/mL (≈ 2.96 µM)
[10]
  MIC50: 1 µg/mL (≈ 2.96 µM)
  MIC90: 1 µg/mL (≈ 2.96 µM)
[11]
  ED50: 8.7 mg/kg
[12]
  MIC50: 0.5 µg/mL (≈ 1.48 µM)
  MIC90: 1 µg/mL (≈ 2.96 µM)
[13]
  MIC: 0.5 µg/mL (≈ 1.48 µM)
  MIC50: 0.5 µg/mL (≈ 1.48 µM)
  MIC90: 1 µg/mL (≈ 2.96 µM)
[14]
  MIC50: 0.5 µg/mL (≈ 1.48 µM)
  MIC90: 0.5 µg/mL (≈ 1.48 µM)
[15]
  ED50: 8.17 mg/kg
[16]
  ED50: 6.3 mg/kg
[17]
  ED50: 13.4 mg/kg
[18]
  MIC50: 0.5 µg/mL (≈ 1.48 µM)
  MIC90: 1 µg/mL (≈ 2.96 µM)
[19]
  MIC50: 1 µg/mL (≈ 2.96 µM)
  MIC90: 1 µg/mL (≈ 2.96 µM)
[20]
  MIC50: 1 µg/mL (≈ 2.96 µM)
  MIC90: 1 µg/mL (≈ 2.96 µM)
[21]
  MIC50: 1 µg/mL (≈ 2.96 µM)
  MIC90: 1 µg/mL (≈ 2.96 µM)
[22]
  MIC: 1 µg/mL (≈ 2.96 µM)
  MIC50: 1 µg/mL (≈ 2.96 µM)
  MIC90: 1 µg/mL (≈ 2.96 µM)
[23]
  MIC: 1 µg/mL (≈ 2.96 µM)
[24]
  Activity: 112.8 g/L
[25]
  MIC50: 0.5 µg/mL (≈ 1.48 µM)
  MIC90: 0.5 µg/mL (≈ 1.48 µM)
[26]
  MIC90: 8 µg/mL (≈ 23.7 µM)
[27]
  MIC: > 16 µg/mL
[28]
  MIC50: 1 µg/mL (≈ 2.96 µM)
  MIC90: 1 µg/mL (≈ 2.96 µM)
[29]
  MIC: 1 µg/mL (≈ 2.96 µM)
  MIC50: 1 µg/mL (≈ 2.96 µM)
  MIC90: 1 µg/mL (≈ 2.96 µM)
[30]
  Activity: 86.2%
[31]
  Activity: 1.9 ×10⁹ /L
[32]
  MIC50: 1 µg/mL (≈ 2.96 µM)
  MIC90: 1 µg/mL (≈ 2.96 µM)
[33]
  ED50: 10.2 mg/kg
[34]
  ED50: 5.6 mg/kg
[35]
  ED50: 9 mg/kg
[36]
  MIC50: 0.5 µg/mL (≈ 1.48 µM)
  MIC90: 0.5 µg/mL (≈ 1.48 µM)
[37]
  MIC50: 0.5 µg/mL (≈ 1.48 µM)
  MIC90: 1 µg/mL (≈ 2.96 µM)
[38]
  Activity: 1.64%
[39]
  IC50: 24 µM
[40]
  MIC: 1 µg/mL (≈ 2.96 µM)
[41]
  MIC50: 1 µg/mL (≈ 2.96 µM)
  MIC90: 1 µg/mL (≈ 2.96 µM)
[42]
  ED50: 16.8 mg/kg
[43]
  ED50: 7.8 mg/kg
[44]
  Activity: 487.4 ×10⁹ /L
[45]
  MIC50: 0.5 µg/mL (≈ 1.48 µM)
  MIC90: 1 µg/mL (≈ 2.96 µM)
[46]
  MIC50: 1 µg/mL (≈ 2.96 µM)
  MIC90: 1 µg/mL (≈ 2.96 µM)
[47]
  ED50: 9.3 mg/kg
[48]
  MIC90: 2 µg/mL (≈ 5.93 µM)
[49]
  ED50: 6 mg/kg
[50]
  IC50: 6.3 µg/mL (≈ 18.7 µM)
[51]
  Activity: 13%
[52]
  Activity: 5.52 ×10¹² /L
